Measured values taken from ChEMBL document CHEMBL5032493, “Synthesis and Evaluation of PPARδ Agonists That Promote Osteogenesis in a Human Mesenchymal Stem Cell Culture and in a Mouse Model of Human Osteoporosis” (J Med Chem, 2021).
Activity calls are given as the source filed them. The calls are words filed in the database; no cut-off is given here.

Tests used:
[1] = test system: Mesenchymal stem cells; test: Induction of osteogenesis differentiation in human Mesenchymal stem cells at 1 uM incubated for 21 days by Alizarin Red S staining-based microscopic analysis; assay type: functional, cell-based; details: time 21.0 day
[2] = test system: Mesenchymal stem cells; test: Induction of adipogenesis differentiation in human Mesenchymal stem cells at 1 uM incubated for 21 days by […] staining-based microscopic analysis; assay type: functional, cell-based; details: time 21.0 day
[3] = test system: Mesenchymal stem cells; test: Induction of adipogenesis differentiation in human Mesenchymal stem cells at 10 uM incubated for 21 days by […] staining-based microscopic analysis; assay type: functional, cell-based; details: time 21.0 day
[4] = test system: Mesenchymal stem cells; test: Induction of adipogenesis differentiation in human Mesenchymal stem cells at 20 uM incubated for 21 days by […] staining-based microscopic analysis; assay type: functional, cell-based; details: time 21.0 day
[5] = test system: Mesenchymal stem cells; test: Induction of osteogenesis differentiation in human Mesenchymal stem cells at 10 uM incubated for 21 days by Alizarin Red S staining-based microscopic analysis; assay type: functional, cell-based; details: time 21.0 day
[6] = test system: Mesenchymal stem cells; test: Induction of osteogenesis differentiation in human Mesenchymal stem cells at 20 uM incubated for 21 days by Alizarin Red S staining-based microscopic analysis; assay type: functional, cell-based; details: time 21.0 day
[7] = molecular target: T1, Peroxisome proliferator-activated receptor alpha (Homo sapiens, UniProt Q07869); test: Agonist activity at human PPARalpha transfected in COS-7 cells assessed luciferase activity measured after 24 hrs by cell based luciferase transactivation assay
T1 sequence (Q07869 whole entry): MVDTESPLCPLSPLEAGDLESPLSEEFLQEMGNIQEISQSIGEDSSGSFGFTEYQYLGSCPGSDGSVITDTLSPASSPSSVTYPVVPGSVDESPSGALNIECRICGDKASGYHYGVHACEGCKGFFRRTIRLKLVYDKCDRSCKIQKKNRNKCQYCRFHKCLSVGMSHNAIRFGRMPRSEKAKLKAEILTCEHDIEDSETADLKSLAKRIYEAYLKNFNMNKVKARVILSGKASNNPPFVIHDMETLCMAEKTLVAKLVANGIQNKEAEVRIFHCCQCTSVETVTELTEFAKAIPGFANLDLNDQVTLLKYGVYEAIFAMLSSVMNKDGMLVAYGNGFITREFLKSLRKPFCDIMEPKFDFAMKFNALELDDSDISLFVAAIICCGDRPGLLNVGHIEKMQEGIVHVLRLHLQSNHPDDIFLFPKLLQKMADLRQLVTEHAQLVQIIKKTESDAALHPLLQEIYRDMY
How it was run: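 Transient transfection of COS-7 cells with human PPARα, PPARγ or PPARδ plus luciferase reporter; constitutive Renilla luciferase also read. Three or more independent experiments in triplicate (N ≥ 9).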

[8] = molecular target: T2, Peroxisome proliferator-activated receptor delta (Homo sapiens, UniProt Q03181); test: Agonist activity at human PPARdelta transfected in COS-7 cells assessed luciferase activity measured after 24 hrs by cell based luciferase transactivation assay
T2 sequence (Q03181 whole entry): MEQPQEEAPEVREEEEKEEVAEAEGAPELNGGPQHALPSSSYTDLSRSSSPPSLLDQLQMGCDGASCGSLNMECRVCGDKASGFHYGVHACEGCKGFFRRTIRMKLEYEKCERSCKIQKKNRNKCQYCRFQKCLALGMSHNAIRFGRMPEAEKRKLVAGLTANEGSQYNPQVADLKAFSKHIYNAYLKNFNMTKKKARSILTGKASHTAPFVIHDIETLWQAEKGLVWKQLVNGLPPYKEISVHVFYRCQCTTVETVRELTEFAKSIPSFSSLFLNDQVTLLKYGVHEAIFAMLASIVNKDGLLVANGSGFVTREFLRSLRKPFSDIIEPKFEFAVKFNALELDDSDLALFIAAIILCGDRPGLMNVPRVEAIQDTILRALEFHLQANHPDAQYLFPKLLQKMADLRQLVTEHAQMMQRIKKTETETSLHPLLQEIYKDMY

[9] = molecular target: T3, Peroxisome proliferator-activated receptor gamma (Homo sapiens, UniProt P37231); test: Agonist activity at human PPARgamma transfected in COS-7 cells assessed luciferase activity measured after 24 hrs by cell based luciferase transactivation assay
T3 sequence (P37231 whole entry): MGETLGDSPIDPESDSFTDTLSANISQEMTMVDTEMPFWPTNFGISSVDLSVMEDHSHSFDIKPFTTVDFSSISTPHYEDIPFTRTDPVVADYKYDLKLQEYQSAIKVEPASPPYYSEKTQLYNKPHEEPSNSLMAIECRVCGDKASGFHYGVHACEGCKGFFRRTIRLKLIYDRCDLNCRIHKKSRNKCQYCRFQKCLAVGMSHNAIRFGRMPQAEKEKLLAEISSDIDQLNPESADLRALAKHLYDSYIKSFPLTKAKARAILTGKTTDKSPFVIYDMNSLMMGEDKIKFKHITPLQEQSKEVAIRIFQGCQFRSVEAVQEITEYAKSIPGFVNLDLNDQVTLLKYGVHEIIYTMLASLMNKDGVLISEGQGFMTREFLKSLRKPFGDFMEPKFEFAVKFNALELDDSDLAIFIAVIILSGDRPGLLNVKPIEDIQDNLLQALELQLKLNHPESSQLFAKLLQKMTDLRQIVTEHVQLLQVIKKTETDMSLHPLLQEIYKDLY

[10] = molecular target: T4, Peroxisome proliferator-activated receptor alpha (Homo sapiens) (UniProt Q07869); test: Agonist activity at human PPARalpha transfected in COS-7 cells assessed maximum luciferase activity measured after 24 hrs by cell based luciferase transactivation assay relative to gemfibrozil; details: filed as agonist
T4 sequence (whole entry): T1 sequence (Q07869 whole entry)
How it was run: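 Transient transfection of COS-7 cells with human PPARα, PPARγ or PPARδ plus luciferase reporter; constitutive Renilla luciferase also read. […] Three or more independent experiments in triplicate (N ≥ 9).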

[11] = test system: Mus musculus; test: Antiosteoporotic activity against OVX-induced bone loss C57BL/6 mouse model assessed as increase in trabecular bone density at 10 mg/kg, po for 6 weeks by microcomputed tomography method relative to sham treated control; assay type: functional, organism-based
How it was run: (§1)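 Female C57BL/6 mice ovariectomized at 12 weeks of age; sham-operated group kept ovaries intact. After recovery, daily oral gavage of compound or vehicle for 6 weeks, sacrifice at 22 weeks of age. Distal femur trabecular structure analysed by micro-computed tomography, including bone volume/total volume, compared with sham mice; GW0742 as positive control.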

[12] = test system: Mus musculus; test: Antiosteoporotic activity against OVX-induced bone loss C57BL/6 mouse model assessed as increase in ratio of bone volume to total volume at 10 mg/kg, po for 6 weeks by microcomputed tomography method relative to sham treated control; assay type: functional, organism-based; how it was run: as §1
[13] = Glutathione reactivity at pH 7.4 assessed as compound remaining measured after 24 hrs by LC-MS/MS method; assay type: physicochemical; details: pH 7.4, 24 h
How it was run: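 Substrate incubated in triplicate with 10-fold excess glutathione in pH 7.4 phosphate buffer containing 50% methanol at 25 °C for up to 24 h. Substrate loss followed at several time points by LC-MS/MS, which also confirmed the structure of glutathione conjugates.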

[14] = Toxicity in OVX-induced bone loss C57BL/6 mouse model assessed as change in body weight at 10 mg/kg, po for 6 weeks; assay type: organism-based; details: in vivo, 1008 h
How it was run: (§2)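 OVX C57BL/6 females (surgery at 12 weeks, sham controls) dosed daily by oral gavage for 6 weeks. Gross toxicity monitored during dosing as weight, behaviour, eating and other habits versus controls.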

[15] = Toxicity in OVX-induced bone loss C57BL/6 mouse model assessed as change in behaviour at 10 mg/kg, po for 6 weeks; assay type: organism-based; details: in vivo, 1008 h; how it was run: as §2
[16] = Toxicity in OVX-induced bone loss C57BL/6 mouse model assessed as change in eating at 10 mg/kg, po for 6 weeks; assay type: organism-based; details: in vivo, 1008 h; how it was run: as §2
[17] = test system: Mus musculus; test: Antiosteoporotic activity against OVX-induced bone loss C57BL/6 mouse model assessed as increase in microarchitectures at 10 mg/kg, po for 6 weeks by microcomputed tomography method relative to sham treated control; assay type: functional, organism-based; how it was run: as §1
[18] = test system: Mesenchymal stem cells; test: Cytotoxicity against human Mesenchymal stem cells expressing human PPARdelta assessed as morphological changes at 50 uM by microscopy analysis; assay type: cell-based
[19] = test system: COS-7 (Chlorocebus aethiops); test: Cytotoxicity against COS-7 cells expressing human PPARdelta assessed as morphological changes at lower concentration by microscopy analysis; details: monkey
[20] = Cytotoxicity against human HEK293T/17 cells assessed as reduction in cell viability at 10 to 100 uM measured after 72 hrs by MTT assay; assay type: cell-based; details: hek293t/17, 72 h, dose 10-100 µM
How it was run: (§3)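 HEK 293T/17 cultures exposed to agent for 24 h or 72 h; viability by MTT. Controls: H2O2 (toxic positive), plain medium, vehicle at 0.1% DMSO corresponding to the 100 μM dose; doses by serial dilution in medium. Quadruplicate (N = 4), mean with SD; two-tailed P versus 0 μM. Viability <70% taken as relevant to human toxicity.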

[21] = test system: L929; test: Cytotoxicity against mouse L929 cells assessed as reduction in cell viability at 100 uM; assay type: cell-based; details: l929, 100 µM
[22] = test system: L929; test: Cytotoxicity against mouse L929 cells assessed as reduction in cell viability at 1 to 100 uM measured after 72 hrs; assay type: cell-based; details: l929, 72 h, dose 1-100 µM
[23] = test system: PPARdelta (human, expressed in COS-7 cells); test: Cell toxicity index, ratio of CT50 to EC50 for agonist activity at human PPARdelta expressed in COS-7 cells; details: monkey
[24] = Cytotoxicity against human HEK293T/17 cells assessed as reduction in cell viability incubated for 24 hrs by MTT assay; assay type: cell-based; details: hek293t/17, 24 h
How it was run: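 HEK 293T/17 cultures were exposed to drug for 24 h and viability was read by standard MTT. Doses came from serial dilution in medium, top dose 100 μM. Controls were medium only, a DMSO vehicle at its highest level (0.1% in medium before adding to cells), and H2O2 as a toxic control. Runs were in quadruplicate (N = 4), reported as mean with SD and compared to 0 μM by two-tailed P.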

[25] = Cytotoxicity against human HEK293T/17 cells assessed as reduction in cell viability at 10 to 100 uM measured after 24 hrs by MTT assay; assay type: cell-based; details: hek293t/17, 24 h, dose 10-100 µM; how it was run: as §3

Structure (SMILES) | Activity [1] | Activity [2] | Activity [3] | Activity [4] | Activity [5] | Activity [6] | EC50 ([7]; read-out: EC50) | EC50 [8] | EC50 ([9]; read-out: EC50) | Emax [10] | Activity [11] | Activity [12] | Stability [13] | Activity [14] | Activity [15] | Activity [16] | Activity [17] | Activity [18] | Activity [19] | Activity [20] | other results
Cc1nc(-c2ccc(C(F)(F)F)c(F)c2)sc1COc1ccc(/C=C/C(=O)O)cc1 | Active | inactive | Active | inactive | Active | Active | 51300 nM | 95.9 nM | 13.2 µM | 346% | Active | Active | Stable | Toxic | Toxic | Toxic | – | – | – | – | –
Cc1nc(-c2ccc(C(F)(F)F)cc2)sc1CN(C)c1ccc(/C=C/C(=O)O)cc1 | Active | inactive | Active | Active | Active | Active | 947 nM | 199 nM | 24.7 µM | 44% | Active | Active | Stable | Toxic | Toxic | Toxic | Active | Toxic | Non-Toxic | – | –
Cc1nc(-c2ccc(C(F)(F)F)c(F)c2)sc1CSc1ccc(/C=C/C(=O)O)cc1 | Active | inactive | inactive | inactive | Active | Active | 915 nM | 134 nM | 1.3 µM | 163% | – | Active | Stable | Toxic | Toxic | Toxic | Active | – | – | Toxic | Activity [21]: Toxic; Activity [22]: Toxic; selectivity ratio [23]: 1350
Cc1cc(SCc2sc(-c3ccc(C(F)(F)F)c(F)c3)nc2C)ccc1OCC(=O)O | Active | inactive | inactive | – | Active | – | 2500 nM | – | 9.53 µM | > 108% | Active | – | – | – | – | – | – | Toxic | – | Toxic | Activity [24]: Toxic; Activity [21]: Toxic; Activity [22]: Toxic
Cc1nc(-c2ccc(C(F)(F)F)cc2)sc1COc1ccc(/C=C/C(=O)O)cc1 | Active | Active | – | – | – | – | 2230 nM | 274 nM | – | 135% | – | – | – | – | – | – | – | Toxic | Non-Toxic | – | EC50 ([9]; cos-7): Not Active
Cc1cc(N(C)Cc2sc(-c3ccc(C(F)(F)F)cc3)nc2C)ccc1/C=C/C(=O)O | Active | inactive | inactive | inactive | Active | Active | – | 335 nM | – | – | Active | Active | Stable | Toxic | Toxic | Toxic | Active | Toxic | Non-Toxic | Toxic | EC50 ([7]; cos-7): Not Active; EC50 ([9]; cos-7): Not Active; Activity [25]: Toxic; Activity [21]: Non-Toxic; Activity [22]: Toxic; selectivity ratio [23]: 250
